Screens deposited in PubChem by Johns Hopkins Ion Channel Center.
MrgX1 allo act = positive allosteric modulators of MrgX1, primary screen, HEK293 cells, Fluo-4 calcium flux | B-score at 10 µM | 310,000 compounds, 0.63% hits | FDSS; hits give high values | AID 588675, 2011 | Mas-related G-protein coupled receptor member X1 (Homo sapiens), Q96LB2;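 active = plate-corrected calcium response at least 3 library SD above typical, normal starting fluorescence, not activating the receptor alone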;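 note: compound read alongside a low EC10 to EC30 dose of BAM8-22 agonist; peak minus trough fluorescence over baseline measured at the second addition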
Target sequence (Q96LB2 whole entry, looked up): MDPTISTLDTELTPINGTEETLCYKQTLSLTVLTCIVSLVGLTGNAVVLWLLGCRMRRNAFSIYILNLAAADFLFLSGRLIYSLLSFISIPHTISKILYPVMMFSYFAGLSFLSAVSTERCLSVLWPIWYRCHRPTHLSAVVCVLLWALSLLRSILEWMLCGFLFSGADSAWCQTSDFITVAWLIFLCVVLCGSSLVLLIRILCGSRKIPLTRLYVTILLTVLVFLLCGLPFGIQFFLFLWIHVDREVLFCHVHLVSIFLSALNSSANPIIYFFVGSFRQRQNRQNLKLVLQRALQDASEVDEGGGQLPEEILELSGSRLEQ
RGS4 block = RGS4 inhibitors, primary screen, cell-based, HEK293 M3R inducible RGS4, calcium flux | Regulator of G-protein signaling 4 (Homo sapiens), P49798 | Fluo-4 calcium flux; hits give high values; triggered by carbachol at its EC20 | B-score at 10 µM | 310,000 compounds, 0.45% hits | AID 463165, 2010;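 active = B-score, a plate-corrected calcium signal, over three deviations above library mean, with baseline fluorescence within five deviations of library mean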;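 note: RGS4 expression induced by doxycycline in cells with stable M3 receptor; B-score is computed from the integrated fluorescence ratio over baseline after carbachol; higher B-score means a larger calcium signal and so more RGS4 inhibition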
Target sequence (P49798 whole entry, looked up): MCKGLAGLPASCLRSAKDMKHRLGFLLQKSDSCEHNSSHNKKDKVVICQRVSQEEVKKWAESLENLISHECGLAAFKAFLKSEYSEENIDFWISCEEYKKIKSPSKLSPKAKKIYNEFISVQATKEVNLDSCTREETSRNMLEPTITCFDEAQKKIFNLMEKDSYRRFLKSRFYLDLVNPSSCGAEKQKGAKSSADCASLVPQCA
MrgX1 antag = antagonists of human MrgX1 receptor, primary screen, HEK293 cells, Fluo-4 calcium flux; B-score at 10 µM; Mas-related G-protein coupled receptor member X1 (Homo sapiens), Q96LB2; BAM8-22 antagonism; hits give low values; 310,000 compounds, 1.3% hits;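 active = calcium-response B-score plate-corrected more than 3 library SD below zero, starting fluorescence within 5 deviations, no agonist response on first addition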;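 note: peak minus trough fluorescence over baseline after final BAM8-22 challenge near maximal dose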
MrgX1 agonist = agonists of human MrgX1 receptor, primary screen, HEK293 cells, Fluo-4 calcium flux. Fluo-4 calcium fluorescence, agonist mode; hits give high values. Mas-related G-protein coupled receptor member X1 (Homo sapiens), Q96LB2. B-score at 10 µM. 310,000 compounds, 0.44% hits;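 active = calcium response B-score plate-corrected fluorescence ratio at least 3 library SD, with starting fluorescence B-score inside 5 SD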
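Material: HEK293 cells stably expressing human MrgX1 receptor | Quantity: 15,000 cells per well | Times: Cells plated overnight, dye loaded 0.5 h 37 °C, 0.5 h room temperature | Measured by: Kinetic Fluo-4 NW fluorescence of intracellular calcium | Control set: Positive and negative controls per plate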
RGS4 act = RGS4 potentiators or activators, primary screen, cell-based, HEK293 M3R inducible RGS4, calcium flux. AID 463111, 2010. B-score at 10 µM. 310,000 compounds, 0.92% hits. carbachol calcium flux Fluo4; hits give low values;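 active = B-score of the integrated calcium signal more than 4 SD below the library mean, with starting fluorescence not abnormally high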;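 note: negative B-score means reduced calcium response which marks RGS4 activation or potentiation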
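System – HEK293 FlpIn-TREx cells, stable M3R, doxycycline-inducible RGS4 · Reagent – ECmax carbachol challenge · Times – compound preincubation 20 min at room temperature before agonist · Technique – Fluo4 fluorescence kinetic imaging of calcium · Measure – B score of integrated Fluo4 ratio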
RGS4 inh valid = enhanced carbachol calcium response, M3R/RGS4 cells, RGS4 inhibitor project, cell-based, validation screen, HEK293 M3R/RGS4, calcium flux. shares compounds with RGS4 block. calcium response, % at 10 µM. carbachol calcium Fluo-4 fluorescence; carbachol added at its EC20; 0 = buffer wells, 100 = carbachol control. AID 492999, 2010. 1,700 compounds, 65% hits;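 active = duplicate-averaged calcium response above the buffer-only control mean plus 5 SD of those controls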;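 note: integrated fluorescence ratio F max minus min over baseline F0; higher response in RGS4-induced cells means RGS4 inhibition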
M3R Ca ctr = carbachol calcium response in non-induced M3R cells, confirmation, counter-screen for RGS4 inhibitor project, cell-based, HEK293 M3R; shares compounds with RGS4 block; carbachol calcium Fluo-4; submaximal (EC20) carbachol stimulus; buffer wells 0%, carbachol control wells 100%; activity (percent), % at 10 µM; 1,900 compounds, 20% hits; AID 493000, 2010; call rule not given here;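 note: RGS4 induction absent so cells express M3R without RGS4; higher means more calcium signal and flags a non-specific hit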
M3R basal Ca ctr = second RGS4 inhibitor counter-screen in uninduced cells lacking carbachol. shares compounds with RGS4 block. HEK293 M3R/RGS4 non-induced, Fluo-4 calcium, no carbachol; normalised: buffer wells 0%, carbachol wells 100%. calcium response (agonist-mode artifact), % at 10 µM. 1,900 compounds, 22% hits. AID 493001;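 active = duplicate-averaged calcium rise in uninduced cells above buffer wells' mean plus 5 SD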
Active calls of the source: *; i = inactive; · = not tested or not shown. The list is not random: actives were taken first. Their share in the collection is about 3.5%.

SMILES	MrgX1 allo act	RGS4 block	MrgX1 antag	MrgX1 agonist	RGS4 act	RGS4 inh valid	M3R Ca ctr	M3R basal Ca ctr
OC[C@H]1O[C@@H](n2cnc3c(NC4CCCC4)nc(Cl)nc32)[C@H](O)[C@@H]1O	i	·	i	i	·	·	·	·
ONC(=Nc1ccccc1)c1ccc(Cl)cc1	i	i	i	i	i	·	·	·
CN1CCN(c2ccc(S(=O)(=O)N3CCCCC3)cc2NC(=O)COc2cccc(Cl)c2)CC1	i	i	i	i	i	·	·	·
CCOC(=O)[C@@H]1[C@H]2COc3ccccc3[C@@H]2N2C(=O)N(c3cccc(Cl)c3)C(=O)[C@@]12C	i	i	i	i	i	i	i	i
O=C(Cc1ccccc1)NC(NC(=O)Cc1ccccc1)c1cccc([N+](=O)[O-])c1	i	i	i	i	i	·	·	·
O=C(CC1(O)C(=O)Nc2ccccc21)c1cccc(Br)c1 (configuration not stated)	i	i	i	i	i	·	·	·
COc1ccc(-c2nnn(CC(=O)N(CCCN3CCOCC3)C(C(=O)NC3CCCC3)c3ccco3)n2)cc1 (configuration not stated)	i	i	i	i	i	·	·	·
C=C(C)C1(O)OC(=O)C=C1OC (configuration not stated)	i	7.8*	i	i	i	9.0%*	i	i
O=[N+]([O-])c1ccc(/C=N/Nc2nc(NCc3ccccc3)nc(N3CCOCC3)n2)cc1	i	i	i	i	i	·	·	·
Cc1sc2nc(CN(Cc3cccs3)C(=O)NC3CCCCC3)[nH]c(=O)c2c1C	i	i	i	i	i	·	i	i
COc1ccc(C(C)=O)cc1COC(=O)C1CC(=O)N(Cc2ccccc2)C1 (configuration not stated)	i	i	i	i	i	·	·	·
Cn1c(CNC(=O)c2ccc3c(c2)OCO3)nnc1SCC(=O)Nc1ccc(F)cc1F	i	i	i	i	i	·	·	·
CC(NCC(O)COC1CCC(C(C)(C)C)CC1)c1ccccc1 (configuration not stated)	i	10*	i	i	i	5.0%*	i	i
Cc1[nH]n(-c2ncc(-c3ccccc3)s2)c(=O)c1C(c1ccc(Br)cc1)C(C#N)C#N (configuration not stated)	i	16*	-6.8*	i	i	50%*	i	51%*
CCOc1ccc(NCc2nnc(SCC(=O)Nc3cc(C)on3)n2-c2ccc(OC)cc2)cc1	i	7*	i	i	i	i	i	i
Cc1ccc(CSCC(=O)N(C)CC(=O)Nc2ccc(Cl)c(Cl)c2)cc1	i	i	i	i	i	·	·	·
C[C@H]1CN=C2N(CCNC(=O)CCC3CCCCC3)[C@H](Cc3ccc(O)cc3)CN21	i	i	i	i	i	·	·	·
NC(=O)c1cc2ccc(O)cc2oc1=Nc1ccccc1	·	i	·	·	i	i	i	i
CC1=NN(c2ccc(Cl)cc2)C(=O)/C1=C\c1cccn1-c1ccc(S(N)(=O)=O)cc1	i	4.9*	i	i	i	43%*	42%*	i
O=C(O)c1ccc2c(=O)n3c(nc2c1)/C(=C/c1ccc(Cl)cc1Cl)CC3	i	19*	i	i	i	24%*	i	i
COc1ccc(Nc2cnn(-c3nc4ccccc4s3)c(=O)c2Cl)cc1	i	4.7*	i	i	i	11%*	i	i
CCc1ccc(OCC(=O)Nc2ccc3[nH]ncc3c2)cc1	i	i	i	i	i	·	·	·
COc1cccc(NC(=O)NC2CCCCCCC2)c1	i	18*	i	i	i	i	i	i
CCn1c2ccccc2c2cc(C3C(C#N)=C(N)Oc4n[nH]c(COC)c43)ccc21 (configuration not stated)	i	25*	i	i	i	39%*	34%*	i
COc1cc(CN2CCc3ccc(NC(=O)CCc4ccccc4OC)cc3C2)ccc1O	i	i	i	i	i	·	·	·
SMILES	MrgX1 allo act	RGS4 block	MrgX1 antag	MrgX1 agonist	RGS4 act	RGS4 inh valid	M3R Ca ctr	M3R basal Ca ctr
CCn1c(=O)n(CC)c2cc(S(=O)(=O)Nc3c(C)cccc3C)ccc21	i	i	i	i	i	·	·	·
CC(=O)/C=C/c1ccc2ccccc2n1	i	25*	i	i	i	50%*	i	i
N#C/C(=C\c1cccc(Br)c1)C(=O)N1CCCCC1	i	6.5*	i	i	i	25%*	i	i
Cc1ccc(NC(=O)c2c(C)nc(Nc3nc4ccccc4o3)nc2C)cc1	i	i	i	i	i	·	i	i
C/C(=N\Nc1nccnc1Cl)c1ccc(O)c(C)c1	i	i	i	i	i	·	·	·
CC1(C)Cc2c(sc3[nH]c(=O)n(CC(=O)NCC4CCCO4)c(=O)c23)CO1 (configuration not stated)	i	i	i	i	i	·	·	·
COc1cc2c(cc1[N+](=O)[O-])n(C(C)C)c(=O)n2C(C)C	i	4.8*	i	i	i	i	39%*	i
Cc1ccc2nc(Cl)c(/C=C/C(=O)c3ccco3)cc2c1	i	i	i	i	i	i	50%*	i
O=C1Nc2ccc(Br)cc2C1Cc1ccccc1F (configuration not stated)	i	5.8*	i	i	i	13%*	i	i
C#Cc1ccc(CN2CCC(Oc3cc(C(=O)NC4CC4)ccc3OC)CC2)cc1	·	i	·	·	i	·	·	·
